{"source": "ChEMBL document CHEMBL1149296", "about": "“Virtual screening of human 5-aminoimidazole-4-carboxamide ribonucleotide transformylase against the NCI diversity set by use of AutoDock to identify novel nonfolate inhibitors” (J Med Chem, 2004)", "note": "Calls of active or inactive are those of the source. No cut-off for these calls is given here."}
{"molecular_target": "Bifunctional purine biosynthesis protein ATIC (Homo sapiens, UniProt P31939)", "test": "Inhibition of human AICAR Tfase", "how_it_was_run": "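Human ATIC transformylase activity assay run per the cited earlier method. IC50 measured in a mix of 25 nM ATIC, 50 μM AICAR substrate and 8.5 μM 10-formyltetrahydrofolate cofactor, the cofactor made in-house by a modified literature route. Inhibition mode was also examined with 0.1 mg/mL saponin present.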", "units": {"IC50": "µM", "Ki": "µM"}}
{"smiles": "Cc1ccc2nc(-c3ccc(NC(=O)c4ccc(N)cc4)c(S(=O)(=O)O)c3)sc2c1", "IC50": 16.9}
{"smiles": "C[C@]12CC[C@H]3[C@@H](CCC4=CC(=O)CC[C@@H]43)[C@@H]1CCC2OC1(O)C(=O)c2ccccc2C1=O", "note": "(stereo not given in full)", "Activity": "inactive"}
{"smiles": "CC1CCC2N(C1)CC1C3(O)CC45OC6(O)C(O)CCC4(C)C6CCC5C3(O)CC(O)C13C(C)(O)C23O", "note": "(stereo not given)", "Activity": "inactive"}
{"smiles": "CC(C)[C@H](C)/C=C/[C@@H](C)[C@H]1CC[C@H]2C3=CC=C4C[C@@H](O)CC[C@]4(C)[C@H]3CC[C@]12C", "Activity": "inactive"}
{"smiles": "CC(C)(O)/C=C/C(=O)[C@](C)(O)[C@H]1[C@H](O)C[C@@]2(C)[C@@H]3CC=C4[C@@H](C=C(O)C(=O)C4(C)C)[C@]3(C)C(=O)C[C@]12C", "Activity": "inactive"}
{"smiles": "NS(=O)(=O)c1cccc2cc(/N=N/c3cccc4c(S(=O)(=O)O)cccc34)ccc12", "IC50": 0.6, "Ki": 0.154}
{"smiles": "Nc1cccc2cc(S(=O)(=O)Nc3ccc(C(=O)O)cc3)ccc12", "IC50": 4.1}
{"smiles": "CC(CC(=O)O)[C@H]1CC[C@@]2(C)[C@@H]3C(=O)C[C@H]4C(C)(C)[C@@H](O)CC[C@]4(C)[C@H]3C(=O)C[C@]12C", "note": "(single isomer, unassigned)", "Activity": "inactive"}
{"smiles": "CN1CCN(c2ccc3[nH]c(-c4ccc5[nH]c(-c6ccc(O)cc6)nc5c4)nc3c2)CC1", "Activity": "inactive"}
{"smiles": "CC1=NN(c2cc(Cl)c(S(=O)(=O)O)cc2Cl)C(=O)C1/N=N/c1ccc(S(=O)(=O)O)cc1", "note": "(stereo not given)", "IC50": 20.1}
{"smiles": "Cc1cc(N)ccc1/N=N/c1cc(S(=O)(=O)O)c2cccc(S(=O)(=O)O)c2c1", "IC50": 7.6}
{"smiles": "Cc1ccc(S(=O)(=O)Nc2cc([N+](=O)[O-])c3scnc3c2)cc1", "IC50": 36.1}
{"smiles": "O=S(=O)(O)c1cc(/N=[N+](\\[O-])c2cc(S(=O)(=O)O)c3ccccc3c2)cc2ccccc12", "IC50": 7.8}
{"smiles": "C[C@H](CCC(=O)O)[C@H]1CC[C@H]2[C@@H]3CC[C@@H]4C[C@@H](O)CC[C@]4(C)[C@H]3C[C@H](O)[C@]12C", "Activity": "inactive"}
{"smiles": "Cc1ccc(S(=O)(=O)N/N=C2/C=C3CC[C@H]4[C@@H]5CC[C@H]([C@H](C)CCCC(C)C)[C@@]5(C)CC[C@@H]4[C@@]3(C)CC2)cc1", "IC50": 9.6}
{"smiles": "C[C@@H]1O[C@@H](O[C@H]2C[C@@H](O)[C@]3(CO)[C@H]4[C@H](O)C[C@]5(C)[C@@H](C6=CC(=O)OC6)CC[C@]5(O)[C@@H]4CC[C@]3(O)C2)[C@H](O)[C@H](O)[C@H]1O", "Activity": "inactive"}
{"smiles": "O=C(O)C1=C/C(=C/C(c2ccccc2)c2cc(C(=O)O)c(O)c3ccccc23)c2ccccc2C1=O", "note": "(stereo not given)", "IC50": 204}
{"smiles": "O=S(=O)(O)c1ccc(/N=N/c2ccc(/N=N/c3ccc(O)c4cccc(S(=O)(=O)O)c34)cc2)cc1", "IC50": 11.6}
{"smiles": "Cc1ccc(OS(=O)(=O)c2ccc(/N=N/c3c(C)[nH]n(-c4ccc(Cl)cc4S(=O)(=O)O)c3=O)cc2)cc1", "IC50": 3.3}
{"smiles": "C[C@]12CC[C@H]3[C@@H](CCC4=CC(=O)CC[C@@]43C)[C@@H]1CC[C@@H]2C(=O)COS(=O)(=O)c1ccc(Br)cc1", "IC50": 13.9}
{"smiles": "O=C(O)c1cc(C(=O)C(=O)c2cc(C(=O)O)c(O)c3ccccc23)c2ccccc2c1O", "IC50": 8.8}
{"smiles": "CC(=O)Nc1ccc(S(=O)(=O)Nc2cnc3ccccc3n2)cc1", "IC50": 54.7}
{"smiles": "COc1ccc(C(=O)O[C@H]2CC[C@@]3(C)[C@@H]4CC[C@H]5[C@]6(O)C[C@H](O)[C@@]7(O)[C@@H](CN8C[C@@H](C)CC[C@H]8[C@@]7(C)O)[C@]6(O)C[C@@]53O[C@]24O)cc1OC", "note": "[VERATRIDINE]", "IC50": 231}
{"smiles": "CC1=NN(c2ccc(S(=O)(=O)O)cc2)C(=O)C1/N=N/c1ccc(S(=O)(=O)Nc2ccccc2)c(C)c1", "note": "(stereo not given)", "IC50": 11.6}
